# Legend:
# [1] = test system: LPA1 GPCR; conditions: cited from earlier work
# [2] = test system: LPA2 GPCR; conditions: cited from earlier work
# [3] = molecular target: Recombinant ATX (Homo sapiens, UniProt Q13822); assay type: biochemical; conditions: for Mechanism of ATX inhibition: assigned by lowest averaged percent residuals of curve fitting
# Summary of the method: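 Recombinant autotaxin ([…]) with test compound at various concentrations, in pH 8.0 Tris-HCl 50 mM buffer with NaCl 140 mM, KCl 3 mM, MgCl2 and CaCl2 1 mM each, and fatty-acid-free BSA 15 μM; LPA 18:1 as positive control. Fluorescence (ex 485/em 538 nm) read at start and after 2 h, 37 °C; activity as percent of vehicle, triplicate wells. For mechanism, FS-3 varied 0.3–20 μM at three inhibitor levels; competitive, uncompetitive, mixed and non-competitive models fitted simultaneously to give Ki.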
# [4] = molecular target: LPA5 (Homo sapiens, UniProt Q9H1C0); assay: LPA5-mediated calcium mobilization in B103 cells stably expressing LPA5; assay type: cell-based; conditions: concentrations above 1 μM, p < 0.05
# Chain of LPA5 (Q9H1C0 whole entry, species assumed): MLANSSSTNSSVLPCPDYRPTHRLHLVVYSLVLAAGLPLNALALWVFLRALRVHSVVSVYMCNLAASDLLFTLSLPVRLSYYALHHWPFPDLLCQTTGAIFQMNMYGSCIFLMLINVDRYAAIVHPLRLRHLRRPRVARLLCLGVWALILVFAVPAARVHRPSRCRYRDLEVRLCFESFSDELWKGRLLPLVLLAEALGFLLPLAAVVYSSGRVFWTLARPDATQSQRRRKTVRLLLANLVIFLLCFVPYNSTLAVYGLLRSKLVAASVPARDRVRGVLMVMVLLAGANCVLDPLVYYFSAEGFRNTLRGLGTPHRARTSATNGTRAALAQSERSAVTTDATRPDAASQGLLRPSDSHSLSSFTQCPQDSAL
Compound,LPA1 GPCR activation [1],LPA2 GPCR activation [2],"Potency in ATX inhibition relative to S-3-CCPA ([3]; FS-3 1 μM, 2 hours at 37 °C)",Mechanism of ATX inhibition [3],Efficacy for LPA5-mediated calcium mobilization compared with R-3-CCPA [4]
"1-acyl-2,3-glycerophosphate [CPA]",weak agonist,weak agonist,,,
CCCCCCCCCCCCCCCCCC(=O)OC[C@H]1CCP(=O)([O-])O1.[Na+] [R-3-CCPA],,,approximately 2 fold,mixed mode,
CCCCCCCCCCCCCCCCCC(=O)OC[C@@H]1CCP(=O)([O-])O1.[Na+] [S-3-CCPA],,,,mixed mode,significantly higher

# From article PMC3040411 (Bioorganic & medicinal chemistry letters, 2010)
